The source of these data is ChEMBL document CHEMBL1121717, “Tetrahydro-2-benzoxepins: a novel family of hypotensives” (1981).

The source made the active and inactive calls. The calls are words filed in the database; no cut-off is given here.

The subject of experiment [1] is Felis catus. Briefly: Effect of compound on blood pressure was measured in baroreceptor denervated cats at time 60min, after iv administration of 1.0 mg/kg. The class given is functional. The gist of the method: (§1)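 Cats of either sex anesthetized i.p. with sodium diallylbarbituric acid (60 mg/kg) plus urethane (240 mg/kg), placed in stereotaxic frame, tracheal tube inserted; femoral artery cannulated for arterial pressure, femoral vein for drug. Sympathetic activity recorded from preganglionic splanchnic nerve. 1.0 mg/kg iv; n = 6 treated, n = 8 vehicle; MAP, HR and % SNA (0 min = 100) read at 0–60 min; mean ± error.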

Experiment [2] concerns Felis catus. The experiment can be described thus: Effect of compound on heart rate was measured in baroreceptor denervated cats at time 10min, after iv administration of 1.0 mg/kg. The experiment is classed as functional. In outline: as §1
Experiment [3] deals with Felis catus. Briefly: Effect of compound on sympathetic nerve activity was measured in baroreceptor denervated cats at time 60min, after iv administration of 1.0 mg/kg. The experiment is classed as functional. The gist of the method: as §1
Experiment [4] concerns Felis catus. The experiment can be described thus: Effect of compound on blood pressure was measured in baroreceptor denervated cats at time 10min, after iv administration of 1.0 mg/kg. The experiment is classed as functional. The gist of the method: as §1
Experiment [5] deals with Felis catus. Briefly: Effect of compound on heart rate was measured in baroreceptor denervated cats at time 0min, after iv administration of 1.0 mg/kg. The experiment is classed as functional. The gist of the method: as §1
Experiment [6] deals with Felis catus. Briefly: Effect of compound on sympathetic nerve activity was measured in baroreceptor denervated cats at time 40min, after iv administration of 1.0 mg/kg. The class given is functional. In outline: as §1
Experiment [7] deals with Felis catus. Briefly: Effect of compound on sympathetic nerve activity was measured in baroreceptor denervated cats at time 0min, after iv administration of 1.0 mg/kg. The class given is functional. In outline:
as §1

Experiment [8] concerns Rattus norvegicus. The experiment can be described thus: Oral hypotensive activity of compound was tested in conscious rats after oral administration at 50 mg/Kg dose; -49/-52. The experiment is classed as functional, organism-based.
For experiment [9], the system named is Felis catus. The experiment can be described thus: Effect of compound on heart rate was measured in baroreceptor denervated cats at time 20min, after iv administration of 1.0 mg/kg. The class given is functional. In outline:
as §1

Experiment [10] concerns Felis catus. Briefly: Effect of compound on heart rate was measured in baroreceptor denervated cats at time 60min, after iv administration of 1.0 mg/kg. The class given is functional. In outline:
as §1

Experiment [11] deals with Felis catus. The experiment can be described thus: Effect of compound on blood pressure was measured in baroreceptor denervated cats at time 20min, after iv administration of 1.0 mg/kg. The experiment is classed as functional. The gist of the method: as §1
Experiment [12] has as its system Felis catus. Briefly: Effect of compound on sympathetic nerve activity was measured in baroreceptor denervated cats at time 10min, after iv administration of 1.0 mg/kg. The experiment is classed as functional. The gist of the method: as §1
Experiment [13] deals with Felis catus. The experiment can be described thus: Effect of compound on blood pressure was measured in baroreceptor denervated cats at time 40min, after iv administration of 1.0 mg/kg. The experiment is classed as functional. The gist of the method: as §1
Experiment [14] relates to Felis catus. Briefly: Effect of compound on blood pressure was measured in baroreceptor denervated cats at time 5min, after iv administration of 1.0 mg/kg. The experiment is classed as functional. The gist of the method: as §1
Experiment [15] has as its system Felis catus. The experiment can be described thus: Effect of compound on heart rate was measured in baroreceptor denervated cats at time 40min, after iv administration of 1.0 mg/kg. The experiment is classed as functional. In outline:
as §1

Experiment [16] concerns Rattus norvegicus. Briefly: Oral hypotensive activity of compound was tested in conscious rats after oral administration at 5 mg/Kg dose; -24/-9. The class given is functional, organism-based.
The subject of experiment [17] is Felis catus. Briefly: Effect of compound on heart rate was measured in baroreceptor denervated cats at time 5min, after iv administration of 1.0 mg/kg. The class given is functional. In outline:
as §1

Experiment [18] relates to Felis catus. Briefly: Effect of compound on sympathetic nerve activity was measured in baroreceptor denervated cats at time 20min, after iv administration of 1.0 mg/kg. The experiment is classed as functional. In outline:
as §1

Experiment [19] has as its system Felis catus. The experiment can be described thus: Effect of compound on blood pressure was measured in baroreceptor denervated cats at time 0 min, after iv administration of 1.0 mg/kg. The class given is functional. The gist of the method:
as §1

The subject of experiment [20] is Felis catus. Briefly: Effect of compound on sympathetic nerve activity was measured in baroreceptor denervated cats at time 5min, after iv administration of 1.0 mg/kg. The experiment is classed as functional. In outline:
as §1

As for `COc1cc2c(cc1OC)C(CCN1CCN(c3ccc(F)cc3)CC1)OCCC2.Cl` (stereo not given), the MAP in the experiment with Felis catus [1] is recorded as 109; in the experiment on Felis catus [4] it was 85; in the experiment with Felis catus [11], 95; in the experiment on Felis catus [13], 107; in the experiment on Felis catus [14], 75; in the experiment with Felis catus [19], 131. Further, the HR with Felis catus [2] came to 230; in the experiment with Felis catus [5], 229; in the experiment on Felis catus [9], 230; in the experiment on Felis catus [10] it was 232; in the experiment with Felis catus [15], 231; in the experiment with Felis catus [17], 229. Besides, the SNA stood at 96% in the experiment with Felis catus [3]; 88% in the experiment with Felis catus [6]; 100% with Felis catus [7]; 76% in the experiment on Felis catus [12]; 86% in the experiment on Felis catus [18]; 72% with Felis catus [20]. Besides, the Delta blood pressure result in the experiment on Rattus norvegicus [8] and in the experiment with Rattus norvegicus [16] was “Active” each time.
